Source: ChEMBL document CHEMBL1158069, “Antiplasmodial metabolites isolated from the marine octocoral Muricea austera” (J Nat Prod, 2006)

Assays:
Plasmodium falciparum = test: Antiplasmodial activity against chloroquine-resistant Plasmodium falciparum W2 as parasite DNA microfluorimetric assay; assay type: functional, organism-based
Procedure, shortened: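 P. falciparum W2 (chloroquine-resistant) grown by the Trager–Jensen method at 2% hematocrit in RPMI 1640 with 10% human serum. Growth inhibition read microfluorimetrically by PicoGreen intercalation into parasite DNA. IC50 in µM.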

Trypanosoma cruzi = test: Antitrypanosomal activity against Trypanosoma cruzi Tulahuen C4 infected in african green monkey Vero cells assessed as growth inhibition of […] by beta-galactosidase reporter gene assay; assay type: functional, organism-based
Procedure, shortened: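 Recombinant Tulahuen clone C4 expressing β-galactosidase reporter; […] grown inside Vero cells with test samples. β-Gal cleavage of chlorophenol red-β-D-galactoside (CPRG) read colorimetrically at 570 nm. IC50 taken as concentration giving 50% inhibition of parasite growth versus untreated control, on duplicate samples.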

Structure (SMILES)	IC50 (Plasmodium falciparum) [µM]	IC50 (Trypanosoma cruzi) [µM]
CC(=O)NCCc1ccc(O)cc1	> 50	–
CCCCCCCCCC(=O)NCCc1ccc(O)cc1	72	–
CCCCCCCCCCCC(=O)NCCc1ccc(O)cc1	47	–
O=C(NCCc1ccc(O)cc1)c1ccccc1	> 50	–
CCCCCCCCCCCC(=O)O[C@@H]1[C@@H](OC(=O)CCCCCCCCCCC)[C@@H](OC)OC[C@@H]1OC(=O)CCCCCCCCCCC	> 50	> 50
CO[C@H]1O[C@H](COC(=O)c2ccccc2)[C@H](OC(=O)c2ccccc2)[C@H](OC(=O)c2ccccc2)[C@H]1OC(=O)c1ccccc1	29	> 50
C=C[C@H]1CC[C@H]2[C@@H]3CC=C4C[C@@H](O[C@@H]5OC[C@@H](OC(C)=O)[C@@H](OC(C)=O)[C@@H]5OC(C)=O)CC[C@]4(C)[C@H]3CC[C@]12C	28	28
CCCCCCCCCCCC(=O)O[C@@H]1[C@@H](OC(=O)CCCCCCCCCCC)[C@H](OC)OC[C@@H]1OC(=O)CCCCCCCCCCC	> 50	> 50
CC/C=C\C/C=C\C/C=C\CCCC(=O)NCCc1ccc(O)cc1	38	–
O=C(CCCCC(=O)NCCc1ccc(O)cc1)NCCc1ccc(O)cc1	117	–
CCCCCCCCCC(C)CC(=O)NCCc1ccc(O)cc1 (stereo not given)	45	> 50
C=C[C@H]1CC[C@H]2[C@@H]3CC=C4C[C@@H](O[C@@H]5OC[C@@H](O)[C@@H](OC(C)=O)[C@@H]5O)CC[C@]4(C)[C@H]3CC[C@]12C	67	96
C=C[C@H]1CC[C@H]2[C@@H]3CC=C4C[C@@H](O[C@@H]5OC[C@@H](OC(C)=O)[C@@H](O)[C@@H]5O)CC[C@]4(C)[C@H]3CC[C@]12C	80	101
CCCCO[C@@H]1OC[C@H](OC(C)=O)[C@H](OC(C)=O)[C@H]1OC(C)=O	> 50	> 50
CC[C@H](O)CC(=O)NCCc1ccc(O)cc1	> 50	–
CCCCCCCCCCCC(=O)NCCc1cc(Br)c(O)c(Br)c1	17	–
CO[C@@H]1OC[C@H](OC(C)=O)[C@H](OC(C)=O)[C@H]1OC(C)=O	> 50	> 50

Structure (SMILES)	IC50 (Plasmodium falciparum) [µM]	IC50 (Trypanosoma cruzi) [µM]
CO[C@H]1O[C@H](C)[C@H](OC(=O)c2ccccc2)[C@H](OC(=O)c2ccccc2)[C@H]1OC(=O)c1ccccc1	43	> 50
CCCCCCC(O)CCCCCCCCCCC(=O)NCCc1ccc(O)cc1 (stereo not given)	62	–
CCCCCCCCCCCCNC(=O)CCc1ccc(O)cc1	24	–
CCCCCCCCC/C(C)=C\C(=O)NCCc1ccc(O)cc1	36	> 50
CC(=O)O/C1=C/Cc2c(C)coc2C/C(C)=C/CC1	> 50	–
O=C(NCCc1ccc(OC(=O)c2ccccc2)cc1)c1ccccc1	64	–
CO[C@@H]1OC[C@H](OC(=O)c2ccccc2)[C@H](OC(=O)c2ccccc2)[C@H]1OC(=O)c1ccccc1	21	> 50
CCCCCCCCCCCCCC(=O)NCCc1ccc(O)cc1	34	–
CO[C@@H]1O[C@H](COC(=O)c2ccccc2)[C@H](OC(=O)c2ccccc2)[C@H](OC(=O)c2ccccc2)[C@H]1OC(=O)c1ccccc1	> 50	> 50
O=CNCCc1ccc(O)cc1	> 50	–
C=C[C@]1(C)Cc2occ(C)c2C[C@H]1C(=C)OC(C)=O	42	173
CO[C@H]1OC[C@H](OC(=O)c2ccccc2)[C@H](OC(=O)c2ccccc2)[C@H]1OC(=O)c1ccccc1	35	> 50
CO[C@@H]1O[C@H](C)[C@H](OC(=O)c2ccccc2)[C@H](OC(=O)c2ccccc2)[C@H]1OC(=O)c1ccccc1	36	> 50
O[C@@H]1[C@@H](O)[C@@H](O)CO[C@H]1O [L-ARABINOSE]	> 50	> 50
CC1CS(=O)(=O)CCN1/N=C/c1ccc([N+](=O)[O-])o1 (stereo not given) [NIFURTIMOX]	–	11
NCCc1ccc(O)cc1 [TYRAMINE]	160	–
